Values after ≈ are worked out from the molar mass of the structure shown. Active and inactive are the calls of the source. The rule behind the calls is not given here.
Experiments:
[1] = system: Candida albicans; assay: Fungicidal activity against Candida albicans ATCC 10231 at 0.98 to 250 ug/mL after 48 hrs by agar plate dilution method; assay type: functional, organism-based
In short: (§1)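 MFC: after the microdilution MIC, material from each clear well was plated onto RPMI-1640 agar buffered with MOPS. Plates incubated at 30 °C and read after 48 h. MFC is the lowest concentration giving total inhibition of visible growth.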

[2] = system: Candida albicans; assay: Antifungal activity against Candida albicans ATCC 10231 assessed as growth inhibition at 62.5 ug/mL after 24 hrs by microplate reader analysis; assay type: functional; settings: ATCC 10231, 24 h, read-out: GI
In short: (§2)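 96-well RPMI-1640 wells with compound at final 250–0.98 µg/mL (DMSO ≤1%). Inoculum 100 µL, 1–5 × 10³ CFU/mL, 200 µL final. Each well includes growth (DMSO, no compound) and sterility controls. % inhibition = 100 − (CTW−SCW)/(GCW−SCW) × 100, run in duplicate.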

[3] = system: Candida tropicalis; assay: Antifungal activity against Candida tropicalis assessed as growth inhibition at 62.5 ug/mL by microplate reader analysis; assay type: functional; settings: read-out: GI
[4] = system: Aspergillus fumigatus; assay: Antifungal activity against Aspergillus fumigatus ATCC 26934 at 0.98 to 250 ug/mL by NCCLS broth microdilution method; assay type: functional, organism-based
In short: (§3)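 MIC by broth microdilution per NCCLS M27-A3/M38-A2 in RPMI-1640 buffered to pH 7.0 with MOPS. Twofold dilutions from 250–0.98 µg/mL, final DMSO ≤1%. Inoculum 1–5 × 10³ CFU/mL. Incubated in a moist dark chamber, 30 °C for Aspergillus and 28–30 °C for dermatophytes. Read visually when control growth allowed. Endpoint is the lowest concentration giving total inhibition of visible growth (MIC100).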

[5] = system: Candida tropicalis; assay: Antifungal activity against Candida tropicalis assessed as growth inhibition at 15.6 ug/mL by microplate reader analysis; assay type: functional; settings: read-out: GI
[6] = system: Trichophyton mentagrophytes; assay: Antifungal activity against Trichophyton mentagrophytes ATCC 9972 at 0.98 to 250 ug/mL by NCCLS broth microdilution method; assay type: functional, organism-based; in short: as §3
[7] = system: Nannizzia gypsea; assay: Antifungal activity against Microsporum gypseum CCC 115 at 0.98 to 250 ug/mL by NCCLS broth microdilution method; assay type: functional, organism-based; in short: as §3
[8] = system: Cryptococcus neoformans; assay: Antifungal activity against Cryptococcus neoformans ATCC 32264 after 48 hrs by NCCLS broth microdilution method; assay type: functional; settings: ATCC 32264, 48 h, read-out: MIC100
In short: (§4)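 Yeast MIC by NCCLS M27-A3 broth microdilution in RPMI-1640 buffered to pH 7.0 with MOPS. Twofold dilutions of 250–0.98 µg/mL, final DMSO ≤1%. Inoculum 1–5 × 10³ CFU/mL. Incubated at 30 °C in a moist dark chamber. Read visually at 48 h. MIC100 is the lowest concentration with no visible growth versus drug-free control.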

[9] = Acute toxicity in bony fish assessed as mortality at 3 ug/mL after 96 hrs; settings: actinopterygii; read-out: Activity
In short: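 Guppy (Poecilia reticulata) acute static exposure: 10 fish per concentration in 2 L wide-mouthed jars holding the test solution. Compounds were added from […] to give the final concentrations. Dead fish were counted and removed every 24 h, with general condition noted; percentage mortality was scored at 96 h. Two experiments, each in triplicate.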

[10] = system: Cryptococcus neoformans; assay: Fungicidal activity against Cryptococcus neoformans ATCC 32264 at 0.98 to 250 ug/mL after 48 hrs by agar plate dilution method; assay type: functional, organism-based; in short: as §1
[11] = system: Trichophyton rubrum; assay: Antifungal activity against Trichophyton rubrum CCC 110 at 0.98 to 250 ug/mL by NCCLS broth microdilution method; assay type: functional, organism-based; in short: as §3
[12] = system: Cryptococcus neoformans; assay: Antifungal activity against Cryptococcus neoformans ATCC 32264 after 48 hrs by microplate reader analysis; assay type: functional; settings: ATCC 32264, 48 h
In short: (§5)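 Microplate growth-inhibition assay in RPMI-1640, compound at final 250–0.98 µg/mL (DMSO ≤1%). Inoculum 1–5 × 10³ CFU/mL. Sterility and DMSO growth controls included. Percent inhibition is computed from blank-corrected OD relative to the growth control, tested in duplicate.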

[13] = system: Cryptococcus neoformans; assay: Antifungal activity against Cryptococcus neoformans ATCC 32264 assessed as growth inhibition at 125 ug/mL after 48 hrs by microplate reader analysis; assay type: functional; settings: ATCC 32264, 48 h, read-out: GI; in short: as §5
[14] = system: Cryptococcus neoformans; assay: Antifungal activity against Cryptococcus neoformans ATCC 32264 assessed as growth inhibition at 31.25 ug/mL after 48 hrs by microplate reader analysis; assay type: functional; settings: ATCC 32264, 48 h, read-out: GI; in short: as §5
[15] = system: Candida tropicalis; assay: Antifungal activity against Candida tropicalis by microplate reader analysis; assay type: functional
[16] = system: Candida albicans; assay: Antifungal activity against Candida albicans ATCC 10231 assessed as growth inhibition at 15.6 ug/mL after 24 hrs by microplate reader analysis; assay type: functional; settings: ATCC 10231, 24 h, read-out: GI; in short: as §2
[17] = system: Candida tropicalis; assay: Antifungal activity against Candida tropicalis assessed as growth inhibition at 31.25 ug/mL by microplate reader analysis; assay type: functional; settings: read-out: GI
[18] = system: Candida tropicalis; assay: Antifungal activity against Candida tropicalis assessed as growth inhibition at 3.9 ug/mL by microplate reader analysis; assay type: functional; settings: read-out: GI
[19] = system: Candida tropicalis; assay: Antifungal activity against Candida tropicalis after 48 hrs by NCCLS broth microdilution method; assay type: functional; settings: read-out: MIC100; in short: as §4
[20] = system: Candida albicans; assay: Antifungal activity against Candida albicans ATCC 10231 assessed as growth inhibition at 250 ug/mL after 24 hrs by microplate reader analysis; assay type: functional; settings: ATCC 10231, 24 h, read-out: GI; in short: as §2
[21] = system: Cryptococcus neoformans; assay: Antifungal activity against Cryptococcus neoformans ATCC 32264 assessed as growth inhibition at 3.9 ug/mL after 48 hrs by microplate reader analysis; assay type: functional; settings: ATCC 32264, 48 h, read-out: GI; in short: as §5
[22] = system: Cryptococcus neoformans; assay: Antifungal activity against Cryptococcus neoformans ATCC 32264 assessed as growth inhibition at 7.8 ug/mL after 48 hrs by microplate reader analysis; assay type: functional; settings: ATCC 32264, 48 h, read-out: GI; in short: as §5
[23] = system: Cryptococcus neoformans; assay: Antifungal activity against Cryptococcus neoformans ATCC 32264 assessed as growth inhibition at 250 ug/mL after 48 hrs by microplate reader analysis; assay type: functional; settings: ATCC 32264, 48 h, read-out: GI; in short: as §5
[24] = system: Cryptococcus neoformans; assay: Antifungal activity against Cryptococcus neoformans ATCC 32264 assessed as growth inhibition at 62.5 ug/mL after 48 hrs by microplate reader analysis; assay type: functional; settings: ATCC 32264, 48 h, read-out: GI; in short: as §5
[25] = system: Cryptococcus neoformans; assay: Antifungal activity against Cryptococcus neoformans ATCC 32264 assessed as growth inhibition at 15.6 ug/mL after 48 hrs by microplate reader analysis; assay type: functional; settings: ATCC 32264, 48 h, read-out: GI; in short: as §5
[26] = system: Candida albicans; assay: Antifungal activity against Candida albicans ATCC 10231 after 24 hrs by microplate reader analysis; assay type: functional; settings: ATCC 10231, 24 h; in short: as §2
[27] = system: Candida albicans; assay: Antifungal activity against Candida albicans ATCC 10231 assessed as growth inhibition at 31.25 ug/mL after 24 hrs by microplate reader analysis; assay type: functional; settings: ATCC 10231, 24 h, read-out: GI; in short: as §2
[28] = system: Candida albicans; assay: Antifungal activity against Candida albicans ATCC 10231 after 48 hrs by NCCLS broth microdilution method; assay type: functional; settings: ATCC 10231, 48 h, read-out: MIC100; in short: as §4
[29] = system: Aspergillus flavus; assay: Antifungal activity against Aspergillus flavus ATCC 9170 at 0.98 to 250 ug/mL by NCCLS broth microdilution method; assay type: functional, organism-based; in short: as §3
[30] = system: Candida albicans; assay: Antifungal activity against Candida albicans ATCC 10231 assessed as growth inhibition at 7.8 ug/mL after 24 hrs by microplate reader analysis; assay type: functional; settings: ATCC 10231, 24 h, read-out: GI; in short: as §2
[31] = system: Candida tropicalis; assay: Antifungal activity against Candida tropicalis assessed as growth inhibition at 125 ug/mL by microplate reader analysis; assay type: functional; settings: read-out: GI
[32] = system: Candida tropicalis; assay: Antifungal activity against Candida tropicalis assessed as growth inhibition at 250 ug/mL by microplate reader analysis; assay type: functional; settings: read-out: GI
[33] = system: Candida albicans; assay: Antifungal activity against Candida albicans ATCC 10231 assessed as growth inhibition at 3.9 ug/mL after 24 hrs by microplate reader analysis; assay type: functional; settings: ATCC 10231, 24 h, read-out: GI; in short: as §2
[34] = system: Candida albicans; assay: Antifungal activity against Candida albicans ATCC 10231 assessed as growth inhibition at 125 ug/mL after 24 hrs by microplate reader analysis; assay type: functional; settings: ATCC 10231, 24 h, read-out: GI; in short: as §2
[35] = system: Aspergillus niger; assay: Antifungal activity against Aspergillus niger ATCC 9029 at 0.98 to 250 ug/mL by NCCLS broth microdilution method; assay type: functional, organism-based; in short: as §3
[36] = system: Candida tropicalis; assay: Antifungal activity against Candida tropicalis assessed as growth inhibition at 7.8 ug/mL by microplate reader analysis; assay type: functional; settings: read-out: GI
[37] = system: Candida tropicalis; assay: Fungicidal activity against Candida tropicalis at 0.98 to 250 ug/mL after 48 hrs by agar plate dilution method; assay type: functional, organism-based; in short: as §1

Structure (SMILES): COc1nc(N)nc2c1ncn2C12CC3CC(CC(C3)C1)C2
- Activity [1]: inactive
- inhibition of growth at 62.5 µg/mL [2]: 43.4%
- inhibition of growth at 62.5 µg/mL [3]: 53.3%
- Activity [4]: inactive
- inhibition of growth at 15.6 µg/mL [5]: 41.5%
- Activity [6]: inactive
- Activity [7]: inactive
- MIC [8]: 250 µg/mL (≈ 835 µM)
- mortality at 96 h, 3 ug/mL [9]: 0%
- Activity [10]: inactive
- Activity [11]: inactive
- MIC50 [12]: 31.2 µg/mL (≈ 104 µM)
- inhibition of growth at 125 µg/mL [13]: 88%
- inhibition of growth at 31.25 µg/mL [14]: 56.9%
- MIC50 [15]: 62.5 µg/mL (≈ 209 µM)
- inhibition of growth at 15.6 µg/mL [16]: 34.3%
- inhibition of growth at 31.25 µg/mL [17]: 47.3%
- inhibition of growth at 3.9 µg/mL [18]: 36.4%
- MIC [19]: 250 µg/mL (≈ 835 µM)
- inhibition of growth at 250 µg/mL [20]: 100%
- inhibition of growth at 3.9 µg/mL [21]: 0%
- inhibition of growth at 7.8 µg/mL [22]: 9.5%
- inhibition of growth at 250 µg/mL [23]: 100%
- inhibition of growth at 62.5 µg/mL [24]: 51.1%
- inhibition of growth at 15.6 µg/mL [25]: 39.2%
- MIC50 [26]: 62.5 µg/mL (≈ 209 µM)
- inhibition of growth at 31.25 µg/mL [27]: 38.9%
- MIC [28]: 250 µg/mL (≈ 835 µM)
- Activity [29]: inactive
- inhibition of growth at 7.8 µg/mL [30]: 23.2%
- inhibition of growth at 125 µg/mL [31]: 81.2%
- inhibition of growth at 250 µg/mL [32]: 100%
- inhibition of growth at 3.9 µg/mL [33]: 29.3%
- inhibition of growth at 125 µg/mL [34]: 86.8%
- Activity [35]: inactive
- inhibition of growth at 7.8 µg/mL [36]: 34.5%
- Activity [37]: inactive

— ChEMBL document CHEMBL2146464, “Structure-activity relationship study of nitrosopyrimidines acting as antifungal agents” (Bioorg Med Chem, 2012)
